Screening data: PubChem, The Scripps Research Institute Molecular Screening Center
TAAR1 agonist – human TAAR1 agonists, primary screen, Fluo-8 calcium fluorescence, CHO RD-HGA16 cells. 360,000 compounds, 0.99% hits. Trace amine-associated receptor 1 (Homo sapiens), Q96RJ0. AID 624467, 2012. vehicle wells 0%, saturating PEA agonist 100%. activation, % at 3 µM;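 active = activation above the mean activation of all test compounds in the run plus 3 SD, cut at about 38% in these data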
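System: CHO RD-HGA16 cells carrying human TAAR1 plus Gα16; Incubation: 17-24 h seeding, 75 min 37 °C dye, 30 min RT; Measured by: Fluo-8 fluorescence, 5 s baseline then 140 s kinetic read; Control set: DMSO and PEA EC100; Replication: single well for each compound.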
CHO parental Ca – ATP-evoked calcium signal inhibitors, parental CHO, primary screen, counter-screen for OX1R antagonist project, cell-based, fluorescence, Fluo-8 calcium dye; parental CHO-K1, ATP-induced calcium, Fluo-8 fluorescence; inhibition, % at 5.6 µM; 330,000 compounds, 0.63% hits; AID 463079, 2010;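 active = inhibition above that plate's mean sample inhibition plus 3 SD, cut at about 26% in these data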;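 also: 0% = ATP-challenged DMSO wells and 100% = DMSO wells without ATP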
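Test system: parental CHO cells; detection: calcium-sensitive Fluo-8 fluorescence; evaluation: percent inhibition of calcium signal; also added: ATP as calcium-mobilizing challenge; repeats: one well per compound; control set: ATP-challenged DMSO wells low, unchallenged DMSO wells high; compound: single nominal dose of 5.6 µM per compound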
TAAR1 antag – human TAAR1 antagonists, primary screen, Fluo-8 calcium fluorescence, CHO RD-HGA16 cells; antagonist; 360,000 compounds, 1.5% hits; inhibition, % at 3 µM; Trace amine-associated receptor 1 (Homo sapiens), Q96RJ0; AID 624466, 2012;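 active = inhibition above a per-plate cutoff, the mean inhibition of test compounds on that plate plus 3 SD, cut at about 49% in these data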;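 also: 0% = DMSO plus EC80 beta-PEA response and 100% = DMSO alone without agonist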
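Test system – hTAAR1-expressing CHO RD-HGA16 cells, Gα16-coupled · Reagent – β-PEA at EC80 concentration, post-compound challenge · Compound dosing – 3 µM, single point · Timing – 140 s kinetic read after compound, 140 s after agonist · Detection – Fluo-8 intracellular calcium dye fluorescence, real-time kinetic reads · Control set – DMSO and EC80 PEA controls · Repeats – n of 1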
GPR7 antagonist – GPR7 receptor antagonists, primary screen, cell-based, fluorescence, single concentration. Neuropeptides B/W receptor type 1 (Homo sapiens), P48145. GPR7-expressing cells, fluorescence antagonist assay. inhibition, % at 4.4 µM. 290,000 compounds, 1.1% hits; in the data active = inhibition above about 16%, passing the limit was not always enough;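 also: cells stimulated with the agonist NPW; 0% = agonist with vehicle and 100% = vehicle without agonist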
Target sequence (P48145 whole entry, looked up): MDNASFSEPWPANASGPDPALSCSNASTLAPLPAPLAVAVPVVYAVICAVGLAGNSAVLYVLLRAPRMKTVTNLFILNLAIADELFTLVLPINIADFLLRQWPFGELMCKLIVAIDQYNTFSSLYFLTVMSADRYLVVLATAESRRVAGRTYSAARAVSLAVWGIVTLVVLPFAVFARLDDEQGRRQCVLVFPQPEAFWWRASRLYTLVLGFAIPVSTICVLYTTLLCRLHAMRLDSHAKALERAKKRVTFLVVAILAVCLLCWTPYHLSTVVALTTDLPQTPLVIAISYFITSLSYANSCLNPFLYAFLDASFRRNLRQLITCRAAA
OX1R antag-1 – antagonists of human orexin 1 receptor (OX1R); Orexin/Hypocretin receptor type 1 (Homo sapiens), O43613; OX1R-expressing cells, FRET antagonist read-out; inhibition, % at 6.6 µM; 330,000 compounds, 1.8% hits; AID 485270, 2010; in the data active = inhibition mostly above about 38%, no sharp cut-off; inactive = mostly below about 40%;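 also: 0% = agonist challenge alone and 100% = reference antagonist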
OX1R antag-2 – OX1R (HCRTR1) antagonists, primary screen, fluorescence, CHO/OX1R cells, Fluo-8 calcium, orexin A. Orexin/Hypocretin receptor type 1 (Homo sapiens), O43613. Fluo-8 calcium fluorescence. inhibition, % at 5 µM. 330,000 compounds, 0.43% hits;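 active = inhibition above its plate's threshold, mean inhibition of all tested compounds on the plate plus 3 SD, cut at about 37% in these data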;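 also: 0% = orexin A challenge wells and 100% = SB-334867-A antagonist wells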
* hit, by the source's call; x = no result given; ! = not active in a repeat. Shown are actives, neighbours in structure and some others; about 4.6% of the full set was active somewhere.

SMILES | TAAR1 agonist | CHO parental Ca | TAAR1 antag | GPR7 antagonist | OX1R antag-1 | OX1R antag-2
Clc1ccc(CNC2CCN(Cc3ccccc3)CC2)cc1 | 0.8 | -4.3 | -2.4 | 20.1 | 11.3 | -26.9
COc1cc(Cl)ccc1OCc1cc(C(=O)N(C)C2CCOC2)no1 (centres undefined) | 1.8 | -9.2 | 0.6 | 2.2 | 4.9 | -9.6
O=C(CNC(=O)C1COc2ccccc2O1)N/N=C/c1ccc(O)cc1O (centres undefined) | 40.9* | -4.3 | -19.5 | 3.1 | 13.3 | -0.6
Cc1cc(CSc2ccccc2C(=O)O)on1 | 3.7 | 4.8 | -2.1 | -7.5 | 22.0 | -12.2
CCN(CC)S(=O)(=O)c1cc([N+](=O)[O-])ccc1NNC(=O)Nc1ccc(Cl)c(Cl)c1 | 23.7 | 37.7* | 20.9 | -6.0 | 63.0 | 24.8
CCc1ccccc1N(C)S(=O)(=O)c1ccc2[nH]cc(C(=O)N3CCc4ccccc43)c(=O)c2c1 | 9.3 | -11.4 | 56.7* | -6.2 | 2.8 | -13.9
Cc1ccc(NC(=O)Cn2c(C)cc(C)c(C#N)c2=O)c(Cl)c1 | 11.1 | -9.8 | 3.7 | -2.8 | 17.1 | -19.4
CC(=O)Nc1cc(-c2ccc(CO)cc2)cn2c(-c3ccc(F)c(Cl)c3)cnc12 | 5.2 | x | 54.1* | x | x | x
C#CCn1c(=NC(=O)c2cccs2)sc2cccc(OC)c21 | 0.1 | 12.2 | 13.8 | -1.5 | 65.7* | -40.7
NC(=O)[C@@H]1CCCN1C(=O)[C@@H](Cc1ccccc1)NC(=O)[C@H]1O[C@@H](n2ccc(N)nc2=O)[C@H](O)[C@@H]1O | 1.1 | x | -3.9 | x | x | x
Cc1ccc(NC2=C(NCCO)C(=O)c3ccccc3C2=O)cc1 | -0.6 | -10.7 | 1.9 | 5.9 | 56.3* | -12.3
Cc1cc(C)c(C#N)c(SCc2[nH]nc3c2C(c2ccc(F)cc2)C(C#N)=C(N)O3)n1 (centres undefined) | 8.3 | -17.1 | -6.3 | 15.8 | 75.3* | -32.5
FC(F)Oc1ccc(NC(=S)NC2CCCCCCC2)cc1 | 2.6 | 37.2* | 8.3 | -1.5 | 29.1 | 23.6
O=c1c2cc(F)ccc2sn1-c1ccccc1 | 60.1* | 72.0* | 57.3* | x | 29.4 | 46.0
CCOc1ccc(NC(=O)COC(=O)Cc2ccsc2)cc1 | -0.9 | -4.7 | 4.3 | x | -0.2 | 1.4
O=[N+]([O-])c1ccc2ncnc(N3CCN(Cc4ccc5c(c4)OCO5)CC3)c2c1 | 1.9 | -3.7 | 3.4 | 0.7 | 56.0* | -20.2
Cc1cc(=O)n2[nH]c(-c3ccc(C(C)(C)C)cc3)cc2n1 | 3.6 | -7.2 | 23.9 | 24.8*! | 12.8 | -10.1
O=C(Nc1ccncc1)C1CC(=O)N(c2ccccc2)C1 (centres undefined) | 0.2 | x | 16.4 | x | x | x
CSc1nn(CCC#N)c(=O)[nH]c1=O | 5.9 | x | -37.1 | x | x | x
Cc1cc(C)cc(NC(=O)CCNS(=O)(=O)c2cc(Br)cnc2N)c1 | 4.1 | -16.9 | 12.7 | -2.5 | 64.7* | -13.2
NCCc1cnc[nH]1 | 2.4 | -2.0 | -0.3 | -1.9 | -3.0 | -7.2
Fc1ccc(-c2ccc3c(n2)CCCN3Cc2ccccc2C(F)(F)F)cc1 | -0.7 | x | -33.9 | x | x | x
Cc1ccc(C2C(C#N)=C(N)Oc3cc(N)ccc32)cc1 (centres undefined) | 5.0 | -5.8 | -15.5 | -6.1 | 2.9 | -0.3
Cc1ccc(S(=O)(=O)Nc2ccccc2C(=O)Nc2nc(-c3ccc(F)cc3)cs2)cc1 | 4.0 | 26.2 | 74.9* | 17.6 | 67.1* | 52.2*
COc1ccccc1NS(=O)(=O)c1ccc(/C=C/C(=O)O)cc1 | 1.9 | -4.2 | 12.8 | -3.4 | 23.2 | -4.0
Cc1ccc(-n2c(Cl)c(Cl)nc(Cl)c2=O)cc1 | x | 23.4 | x | 52.5* | 16.2 | 16.4
CC1=CCC(C(=O)O)C(C(=O)NC2CCCCC2)C1 (centres undefined) | -1.1 | 8.3 | 1.0 | -13.7 | 16.2 | -13.3
CC1CC(C)(C)CC2(C1)NC(=O)N(CC(=O)OCc1ccc(Br)cc1)C2=O (centres undefined) | 41.3* | -9.9 | 22.7 | x | -3.5 | -30.8
